Values after ≈ are worked out from the molar mass of the structure shown.
Tests used:
Assay type in all cases: functional, Salmonella enterica subsp. enterica serovar Typhimurium
Salmonella typhimurium [1] = test: Antimicrobial activity against Salmonella enterica serovar Typhimurium S21-2 gyrA+ with ParC S80I mutation
Procedure, shortened: (§1)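 MICs measured by broth microdilution on the Sensititre automated system and interpreted by CLSI broth microdilution standards. Ciprofloxacin was also tested by agar dilution, widening the range to 0.0075–128 μg/ml. Quality control strains were E. coli ATCC 25922 and 35218, E. faecalis ATCC 29212, S. aureus ATCC 29213 and P. aeruginosa ATCC 27853.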

Salmonella typhimurium [2] = test: Antimicrobial activity against Salmonella enterica serovar Typhimurium CHS14 gyrA+ with GyrA D87G mutation; procedure, shortened: as §1
Salmonella typhimurium [3] = test: Antimicrobial activity against Salmonella enterica serovar Typhimurium CHS38 with GyrA D87G mutation; procedure, shortened: as §1
Salmonella typhimurium [4] = test: Antimicrobial activity against Salmonella enterica serovar Typhimurium CS3 tolC::Kan with GyrA S83F, D87N, parC S80I mutation; procedure, shortened: as §1
Salmonella typhimurium [5] = test: Antimicrobial activity against Salmonella enterica serovar Typhimurium S21-4 acrAB::Kan with GyrA S83F, ParC S80I mutation; procedure, shortened: as §1
Salmonella typhimurium [6] = test: Antimicrobial activity against Salmonella enterica serovar Typhimurium CS9 gyrA+ with GyrA S83F, D87N, ParC S80I mutation; procedure, shortened: as §1
Salmonella typhimurium [7] = test: Antimicrobial activity against Salmonella enterica serovar Typhimurium CHS18 acrAB::Kan with GyrA S38F mutation; procedure, shortened: as §1
Salmonella typhimurium [8] = test: Antimicrobial activity against Salmonella enterica serovar Typhimurium CS1 acrAB::Kan with GyrA S83F, D87N, ParC S80I mutation; procedure, shortened: as §1
Salmonella typhimurium [9] = test: Antimicrobial activity against Salmonella enterica serovar Typhimurium CHS18 gyrA+ with GyrA S38F mutation; procedure, shortened: as §1
Salmonella typhimurium [10] = test: Antimicrobial activity against Salmonella enterica serovar Typhimurium S21-4 tolC::Kan with GyrA S83F, ParC S80I mutation; procedure, shortened: as §1
Salmonella typhimurium [11] = test: Antimicrobial activity against Salmonella enterica serovar Typhimurium CHS38 tolC::Kan with GyrA D87G mutation; procedure, shortened: as §1
Salmonella typhimurium [12] = test: Antimicrobial activity against Salmonella enterica serovar Typhimurium GyrA S21-1 acrAB::Kan with GyrA S83F mutation; procedure, shortened: as §1
Salmonella typhimurium [13] = test: Antimicrobial activity against Salmonella enterica serovar Typhimurium S21 acrAB::Kan
Procedure, shortened: (§2)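 MICs by automated broth microdilution panels, interpreted to CLSI broth microdilution standards. Ciprofloxacin additionally tested by agar dilution across 0.0075 to 128 μg/ml. Quality control strains: E. coli ATCC 25922 and 35218, Enterococcus faecalis ATCC 29212, S. aureus ATCC 29213, P. aeruginosa ATCC 27853. Test strains are kanamycin-marked deletion mutants of ground-beef isolate S21.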

Salmonella typhimurium [14] = test: Antimicrobial activity against Salmonella enterica serovar Typhimurium CHS18 with GyrA S38F mutation; procedure, shortened: as §1
Salmonella typhimurium [15] = test: Antimicrobial activity against Salmonella enterica serovar Typhimurium CHS38 gyrA+ with GyrA D87G mutation; procedure, shortened: as §1
Salmonella typhimurium [16] = test: Antimicrobial activity against Salmonella enterica serovar Typhimurium S21-2 acrAB::Kan with GyrA S83F, ParC S80I mutation; procedure, shortened: as §1
Salmonella typhimurium [17] = test: Antimicrobial activity against Salmonella enterica serovar Typhimurium CS1 gyrA+ with GyrA S83F, D87N, ParC S80I mutation; procedure, shortened: as §1
Salmonella typhimurium [18] = test: Antimicrobial activity against Salmonella enterica serovar Typhimurium CHS18 tolC::Kan with GyrA S38F mutation; procedure, shortened: as §1
Salmonella typhimurium [19] = test: Antimicrobial activity against Salmonella enterica serovar Typhimurium S21-1 gyrA+; procedure, shortened: as §1
Salmonella typhimurium [20] = test: Antimicrobial activity against Salmonella enterica serovar Typhimurium S21-1 tolC::Kan with GyrA S83F mutation; procedure, shortened: as §1
Salmonella typhimurium [21] = test: Antimicrobial activity against Salmonella enterica serovar Typhimurium S21 tolC::Kan; procedure, shortened: as §2
Salmonella typhimurium [22] = test: Antimicrobial activity against Salmonella enterica serovar Typhimurium CS9 acrAB::Kan with GyrA S83F, D87N, ParC S80I mutation; procedure, shortened: as §1
Salmonella typhimurium [23] = test: Antimicrobial activity against Salmonella enterica serovar Typhimurium S21-2 tolC::Kan with GyrA S83F, ParC S80I mutation; procedure, shortened: as §1
Salmonella typhimurium [24] = test: Antimicrobial activity against Salmonella enterica serovar Typhimurium CS3 with GyrA S83F, D87N, ParC S80I mutation; procedure, shortened: as §1
Salmonella typhimurium [25] = test: Antimicrobial activity against Salmonella enterica serovar Typhimurium CHS14 tolC::Kan with GyrA D87G mutant; procedure, shortened: as §1
Salmonella typhimurium [26] = test: Antimicrobial activity against Salmonella enterica serovar Typhimurium CHS14 with GyrA D87G mutation; procedure, shortened: as §1
Salmonella typhimurium [27] = test: Antimicrobial activity against Salmonella enterica serovar Typhimurium CHS14 acrAB::Kan with GyrA D87G mutation; procedure, shortened: as §1
Salmonella typhimurium [28] = test: Antimicrobial activity against Salmonella enterica serovar Typhimurium CS1 with GyrA S83F, D87N, ParC S80I mutation; procedure, shortened: as §1
Salmonella typhimurium [29] = test: Antimicrobial activity against Salmonella enterica serovar Typhimurium S21-4 with GyrA S83F, ParC S80I mutation; procedure, shortened: as §1
Salmonella typhimurium [30] = test: Antimicrobial activity against Salmonella enterica serovar Typhimurium S21-3 gyrA+ with ParC S80I mutation; procedure, shortened: as §1
Salmonella typhimurium [31] = test: Antimicrobial activity against Salmonella enterica serovar Typhimurium S21-2 with GyrA S83F, ParC S80I mutation; procedure, shortened: as §1
Salmonella typhimurium [32] = test: Antimicrobial activity against Salmonella enterica serovar Typhimurium CS3 gyrA+ with GyrA S83F, D87N, ParC S80I mutation; procedure, shortened: as §1
Salmonella typhimurium [33] = test: Antimicrobial activity against Salmonella enterica serovar Typhimurium CS1 tolC::Kan with GyrA S83F, D87N, ParC S80I mutation; procedure, shortened: as §1
Salmonella typhimurium [34] = test: Antimicrobial activity against Salmonella enterica serovar Typhimurium S21-1 GyrA S83F mutant; procedure, shortened: as §1
Salmonella typhimurium [35] = test: Antimicrobial activity against Salmonella enterica serovar Typhimurium S21; procedure, shortened: as §1
Salmonella typhimurium [36] = test: Antimicrobial activity against Salmonella enterica serovar Typhimurium CHS38 acrAB::Kan with GyrA D87G mutation; procedure, shortened: as §1
Salmonella typhimurium [37] = test: Antimicrobial activity against Salmonella enterica serovar Typhimurium S21 gyrA+; procedure, shortened: as §1
Salmonella typhimurium [38] = test: Antimicrobial activity against Salmonella enterica serovar Typhimurium S21-3 tolC::Kan with GyrA S83F, ParC S80I mutation; procedure, shortened: as §1
Salmonella typhimurium [39] = test: Antimicrobial activity against Salmonella enterica serovar Typhimurium S21-4 gyrA+ with ParC S80I mutation; procedure, shortened: as §1
Salmonella typhimurium [40] = test: Antimicrobial activity against Salmonella enterica serovar Typhimurium S21-3 with GyrA S83F, ParC S80I mutation; procedure, shortened: as §1
Salmonella typhimurium [41] = test: Antimicrobial activity against Salmonella enterica serovar Typhimurium CS3 acrAB::Kan with GyrA S83F, D87N, ParC S80I mutation; procedure, shortened: as §1
Salmonella typhimurium [42] = test: Antimicrobial activity against Salmonella enterica serovar Typhimurium S21-3 acrAB::Kan with GyrA S83F, ParC S80I mutation; procedure, shortened: as §1
Salmonella typhimurium [43] = test: Antimicrobial activity against Salmonella enterica serovar Typhimurium CS9 with GyrA S83F, D87N, ParC S80I mutation; procedure, shortened: as §1
Salmonella typhimurium [44] = test: Antimicrobial activity against Salmonella enterica serovar Typhimurium CS9 tolC::Kan with GyrA S83F, D87N, ParC S80I mutation; procedure, shortened: as §1

In the case of `COc1c(N2CCNC(C)C2)c(F)cc2c(=O)c(C(=O)O)cn(C3CC3)c12` (centres undefined) [GATIFLOXACIN], the MIC (Salmonella typhimurium [1]) is reported as 0.25 µg/mL (≈ 0.666 µM), the MIC (Salmonella typhimurium [2]) is reported as 0.03 µg/mL (≈ 0.0799 µM) and the MIC (Salmonella typhimurium [3]) is reported as 0.12 µg/mL (≈ 0.32 µM). It also gave an MIC (Salmonella typhimurium [4]) of 0.5 µg/mL (≈ 1.33 µM), an MIC (Salmonella typhimurium [5]) of 0.06 µg/mL (≈ 0.16 µM) and an MIC (Salmonella typhimurium [6]) of 0.06 µg/mL (≈ 0.16 µM). For the same compound, the MIC (Salmonella typhimurium [7]) was 0.12 µg/mL (≈ 0.32 µM), the MIC (Salmonella typhimurium [8]) was 0.5 µg/mL (≈ 1.33 µM) and the MIC (Salmonella typhimurium [9]) was 0.06 µg/mL (≈ 0.16 µM). The MIC (Salmonella typhimurium [10]) was 0.06 µg/mL (≈ 0.16 µM), the MIC (Salmonella typhimurium [11]) was < 0.015 µg/mL and the MIC (Salmonella typhimurium [12]) was 0.03 µg/mL (≈ 0.0799 µM). For the same compound, the MIC (Salmonella typhimurium [13]) was < 0.015 µg/mL, the MIC (Salmonella typhimurium [14]) was 0.25 µg/mL (≈ 0.666 µM) and the MIC (Salmonella typhimurium [15]) was < 0.015 µg/mL. The MIC (Salmonella typhimurium [16]) was 0.06 µg/mL (≈ 0.16 µM), the MIC (Salmonella typhimurium [17]) was 0.06 µg/mL (≈ 0.16 µM) and the MIC (Salmonella typhimurium [18]) was 0.03 µg/mL (≈ 0.0799 µM). For the same compound, the MIC (Salmonella typhimurium [19]) was 0.03 µg/mL (≈ 0.0799 µM), the MIC (Salmonella typhimurium [20]) was 0.03 µg/mL (≈ 0.0799 µM) and the MIC (Salmonella typhimurium [21]) was < 0.015 µg/mL. It also gave an MIC (Salmonella typhimurium [22]) of 0.5 µg/mL (≈ 1.33 µM), an MIC (Salmonella typhimurium [23]) of 0.06 µg/mL (≈ 0.16 µM) and an MIC (Salmonella typhimurium [24]) of 4 µg/mL (≈ 10.7 µM). For the same compound, the MIC (Salmonella typhimurium [25]) was < 0.015 µg/mL, the MIC (Salmonella typhimurium [26]) was 0.25 µg/mL (≈ 0.666 µM) and the MIC (Salmonella typhimurium [27]) was < 0.015 µg/mL. For the same compound, the MIC (Salmonella typhimurium [28]) was 4 µg/mL (≈ 10.7 µM), the MIC (Salmonella typhimurium [29]) was 16 µg/mL (≈ 42.6 µM) and the MIC (Salmonella typhimurium [30]) was 1 µg/mL (≈ 2.66 µM). It also gave an MIC (Salmonella typhimurium [31]) of 1 µg/mL (≈ 2.66 µM), an MIC (Salmonella typhimurium [32]) of 0.06 µg/mL (≈ 0.16 µM) and an MIC (Salmonella typhimurium [33]) of 0.5 µg/mL (≈ 1.33 µM). The MIC (Salmonella typhimurium [34]) was 0.5 µg/mL (≈ 1.33 µM), the MIC (Salmonella typhimurium [35]) was 0.03 µg/mL (≈ 0.0799 µM) and the MIC (Salmonella typhimurium [36]) was < 0.015 µg/mL. It also gave an MIC (Salmonella typhimurium [37]) of 0.03 µg/mL (≈ 0.0799 µM), an MIC (Salmonella typhimurium [38]) of 0.06 µg/mL (≈ 0.16 µM) and an MIC (Salmonella typhimurium [39]) of 2 µg/mL (≈ 5.33 µM). It also gave an MIC (Salmonella typhimurium [40]) of 8 µg/mL (≈ 21.3 µM), an MIC (Salmonella typhimurium [41]) of 0.5 µg/mL (≈ 1.33 µM) and an MIC (Salmonella typhimurium [42]) of 0.06 µg/mL (≈ 0.16 µM). The MIC (Salmonella typhimurium [43]) was 4 µg/mL (≈ 10.7 µM) and the MIC (Salmonella typhimurium [44]) was 0.5 µg/mL (≈ 1.33 µM).

Reference: ChEMBL document CHEMBL1142136, “Contribution of target gene mutations and efflux to decreased susceptibility of Salmonella enterica serovar typhimurium to fluoroquinolones and other antimicrobials” (2007)
